Data on 13 compounds can be found in PubChem BioAssay AID588510 (Broad Institute, 2011).

Activity calls are given as the source filed them. How the calls were made is not given here.

Chain of Protein LANA1 (Human herpesvirus 8 type P (isolate GK18)) (Q9QR71 whole entry, looked up): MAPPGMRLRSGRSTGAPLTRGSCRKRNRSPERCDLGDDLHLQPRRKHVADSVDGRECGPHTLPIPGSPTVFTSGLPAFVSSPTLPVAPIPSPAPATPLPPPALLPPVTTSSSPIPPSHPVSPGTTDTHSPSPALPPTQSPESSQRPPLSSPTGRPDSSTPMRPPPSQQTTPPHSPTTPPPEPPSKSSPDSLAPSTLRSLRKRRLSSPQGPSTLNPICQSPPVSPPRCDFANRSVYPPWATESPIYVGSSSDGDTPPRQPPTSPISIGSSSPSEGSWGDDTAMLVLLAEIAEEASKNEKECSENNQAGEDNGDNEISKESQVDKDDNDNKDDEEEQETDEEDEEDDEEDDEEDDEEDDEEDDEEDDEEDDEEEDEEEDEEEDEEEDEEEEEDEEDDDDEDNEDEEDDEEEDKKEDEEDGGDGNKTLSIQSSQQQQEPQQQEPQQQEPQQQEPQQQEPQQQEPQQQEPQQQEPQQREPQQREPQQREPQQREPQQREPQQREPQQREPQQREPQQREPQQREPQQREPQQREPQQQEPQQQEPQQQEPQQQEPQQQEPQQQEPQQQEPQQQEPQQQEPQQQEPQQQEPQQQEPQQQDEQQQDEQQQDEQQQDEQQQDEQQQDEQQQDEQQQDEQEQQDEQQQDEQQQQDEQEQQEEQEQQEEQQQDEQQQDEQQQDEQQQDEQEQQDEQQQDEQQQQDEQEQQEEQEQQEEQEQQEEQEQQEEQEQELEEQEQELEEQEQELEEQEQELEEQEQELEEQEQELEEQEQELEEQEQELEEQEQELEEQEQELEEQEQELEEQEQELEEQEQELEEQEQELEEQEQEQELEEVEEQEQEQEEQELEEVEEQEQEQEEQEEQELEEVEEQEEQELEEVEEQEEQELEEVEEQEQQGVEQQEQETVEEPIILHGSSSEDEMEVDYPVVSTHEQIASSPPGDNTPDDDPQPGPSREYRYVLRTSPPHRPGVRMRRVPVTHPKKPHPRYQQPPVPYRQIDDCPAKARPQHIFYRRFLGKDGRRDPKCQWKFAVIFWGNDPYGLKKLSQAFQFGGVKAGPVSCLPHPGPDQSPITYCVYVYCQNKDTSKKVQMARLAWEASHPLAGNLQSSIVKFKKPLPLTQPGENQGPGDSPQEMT

The target in this experiment is Protein LANA1 (Human herpesvirus 8 type P (isolate GK18)) (UniProt Q9QR71). Put plainly: GST-LANA peptide binding to nucleosomes, inhibition – biochemical, ELISA, dry powder samples, orthogonal assay, dose response (AID 588510). Particulars: GST-LANA 1-23 binding to nucleosomes, ELISA 450 nm; series mostly up to 50 µM; activity (ratio to control): at the top concentration. In short, it runs like this:
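System: Purified nucleosomes plus GST-LANA 1-23 peptide | Quantity: Nucleosomes 1.5 µg per well | Medium: Milk-blocked nucleosome-coated wells | Also added: GST-LANA 1-23, 7.5 µg/mL | Doses: Pinned compound, dose series | Schedule: Compound plus GST-LANA 90 min 4 °C, substrate 30 min RT | Signal: Colorimetric ELISA, anti-GST and secondary antibodies, absorbance 450 nm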
As to `Clc1ccc(-c2nnc3sc(-c4ccc(Br)o4)nn23)cc1`, the “activity (ratio to control)” value was 97.5% (inactive). To `COc1ccc(C2C=C(c3ccc(Br)cc3)Nc3nc(NS(C)(=O)=O)nn32)cc1` (stereo not drawn) belongs 99.7% (inactive); to `CC(=O)Nc1cccc(N)c1`, 97.2% (inactive); to `CC(=O)Nc1ccc(-c2cn3ccsc3n2)cc1`, 127% (inactive). In the case of `O=C(CCCN1C(=O)c2cccc3cccc(c23)C1=O)N1CCN(c2ccccc2)CC1`, the “activity (ratio to control)” value is 130% (inactive). As for `Cc1cc(C)c2nc(C(F)(F)F)nc(NCCCN3CCCC3=O)c2c1`, the figure is 95.3% (inactive); as for `Cc1ccc(Cl)cc1N1CCN(C(=O)C2CCN(S(C)(=O)=O)CC2)CC1`, 99.1% (inactive); as for `O=S(=O)(Nc1cc(Cl)ccc1N1CCOCC1)c1ccccc1Cl`, 105% (inactive). As for `COc1ccc2ccccc2c1C(O)c1nccn1C` (stereo not drawn), the figure is 92.2% (inactive); as for `Cc1cc(C)cc(NS(=O)(=O)c2ccc3c(c2)C(C)(C)C(=O)N3C)c1`, 99.5% (inactive); as for `Cc1cccc(N2C(=O)c3cccc4c(N(C)CCO)ccc(c34)C2=O)c1`, 114% (inactive). As for `CC1Cc2ccccc2N1C(=O)CSc1ncccn1` (stereo not drawn), the figure is 140% (inactive); as for `CC(C)(C)C1(C)OC(=O)C(=Cc2ccc(OCC(=O)Nc3ccccc3)cc2)C(=O)O1` (stereo not drawn), 94.4% (inactive).
